# Reference: PubChem BioAssay AID1448 (The Scripps Research Institute Molecular Screening Center, 2008)
# Screen size: about 220,000 compounds; about 630 (0.29%) were called active.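 Rule for the calls: active = activation above its plate's cutoff, the mean activation of the plate's test wells plus 3 SD (cut at about 12% in these data); inactive = the rest.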 The list comes from a sample in which actives are over-represented; it also holds similar structures and randomly drawn compounds.
# Molecular target: Mucolipin-3 (Homo sapiens) (UniProt Q8TDD5)
# Assay: human TRPML3 channel agonists, primary screen, cell-based, HEK293 TRPML3-YFP, Fluo-8 calcium fluorescence, 3 µM (AID 1448);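 note: 0% = DMSO only wells and 100% = carbachol wells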
# Conditions: at 3 µM, stronger effect = higher value, 100% = the carbachol control signal
# Method in brief: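 Material: TRPML3-YFP stable HEK293 cells | Dosing: One concentration, 3 µM nominal, 0.3% DMSO | Timing: 125 s total fluorescence read per well | Technique: Fluo-8 calcium dye fluorescence, ex 470-495, em 515-575 nm | Measure: Percent activation from peak-to-basal fluorescence ratio, scaled between DMSO and carbachol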
# Mucolipin-3 (Homo sapiens), sequence (Q8TDD5 whole entry, looked up): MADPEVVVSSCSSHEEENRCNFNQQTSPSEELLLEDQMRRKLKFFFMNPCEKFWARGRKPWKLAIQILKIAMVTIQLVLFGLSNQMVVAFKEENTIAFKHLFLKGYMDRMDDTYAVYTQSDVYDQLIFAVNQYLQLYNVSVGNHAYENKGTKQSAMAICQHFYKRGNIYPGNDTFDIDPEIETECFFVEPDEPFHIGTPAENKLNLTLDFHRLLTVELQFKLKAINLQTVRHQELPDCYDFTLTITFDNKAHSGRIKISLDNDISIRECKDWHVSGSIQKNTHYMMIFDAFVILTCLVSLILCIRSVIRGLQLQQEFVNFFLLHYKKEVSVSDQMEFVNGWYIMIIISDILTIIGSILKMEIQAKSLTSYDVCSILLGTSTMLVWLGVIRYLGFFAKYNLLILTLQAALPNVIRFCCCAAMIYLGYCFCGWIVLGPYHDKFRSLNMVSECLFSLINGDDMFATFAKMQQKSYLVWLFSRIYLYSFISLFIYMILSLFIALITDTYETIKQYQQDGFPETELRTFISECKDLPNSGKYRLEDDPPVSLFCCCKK
row,Structure (SMILES),activation
1,COc1ccc(-c2noc(CSc3ccc(C)cc3)n2)cc1,0.35% (inactive)
2,Cc1[nH]n(-c2ccccc2)c(=O)c1N=Nc1ccccc1C(=O)N1CCCCC1,0.09% (inactive)
3,O=C(O)CCC(=O)Nc1nc2ccc([N+](=O)[O-])cc2s1,0.5% (inactive)
4,O=C1/C(=C/c2cccs2)SC(=S)N1C1CCS(=O)(=O)C1 (centres undefined),0.54% (inactive)
5,CN(C)c1ccnc2sc(C(=O)c3ccccc3)c(N)c12,-0.55% (inactive)
6,CC(NC(=O)COC(=O)c1ccc2c(c1)OCO2)c1ccccc1 (centres undefined),-0.07% (inactive)
7,O=C(CN1CCN(c2nc(-c3ccccc3)cs2)CC1)NCc1ccc2c(c1)OCO2,0.02% (inactive)
8,CCN(C(=O)Cc1nc(N)n[nH]1)C1(C(=O)Nc2ccccc2)CCCCC1,-0.28% (inactive)
9,CC(/C=C/c1ccco1)=N/NC(=O)C1COc2ccccc2O1 (centres undefined),1.2% (inactive)
10,O=C(NCCN1CCOCC1)c1ccc2c(c1)N(Cc1ccc(Cl)cc1)CCS2,0.23% (inactive)
11,CCOc1ccc(CN2CCN(Cc3ccc(C)o3)CC2CCO)cc1 (centres undefined),1.1% (inactive)
12,Cc1nc2sc(C(=O)c3ccccc3)c(N)c2c2c1CCCC2,-0.35% (inactive)
13,CCCCC(=O)NNC(=S)NC(=O)C(c1ccccc1)c1ccccc1,74.5% (active)
14,Cc1nnc(N/N=C/C2CC=CCC2)[nH]c1=O (centres undefined),1.13% (inactive)
15,CC(=O)Oc1ccccc1C(=O)Nc1ncc([N+](=O)[O-])s1,16.7% (active)
16,COCCNC(=S)N1CCN(C)CC1,0.99% (inactive)
17,Cc1cccc(-n2cnc(C(=O)NNC(=S)Nc3ccccc3)c2)n1,0.89% (inactive)
18,COc1cc(OC)c(-n2cc(-c3ccc(Cl)cc3)[nH]c2=O)cc1Cl,12.1% (active)
19,CN(C)c1ccc(/C=C2\NC(=S)N(Cc3ccccc3)C2=O)cc1,19.5% (active)
20,O=C(NNC(=S)NCc1ccco1)C(c1ccccc1)c1ccccc1,0.93% (inactive)
21,O=C1NCC(=O)N(Cc2ccccc2)/C1=C/c1ccccc1,1.86% (inactive)
22,Cn1c2c(c(=O)n(C)c1=O)C(c1cccc(F)c1)C(C#N)=C(N)O2 (centres undefined),0.03% (inactive)
23,Cc1cc(C)nc(/N=C2\NC(=O)CC(C(=O)O)N2c2ccc(Cl)cc2Cl)n1 (centres undefined),0.53% (inactive)
24,CCCCN(CCCC)CC(O)Cn1c2ccccc2c(=O)c2ccccc21 (centres undefined),0.31% (inactive)
